Assay results from ChEMBL document CHEMBL1124149 (1988).
In brackets after ≈: the same amount, converted by molar mass.

Tests used:
Format in all cases: functional
Cytomegalovirus [1] = test: In vitro minimum inhibitory concentration to inhibit CMV (Davis)-induced cytopathogenicity in HEL cells by 50%; details: Human betaherpesvirus 5
FM3A = test: Antitumor activity against murine mammary carcinoma FM3A cells; details: Mus musculus; read-out: MIC
Procedure, shortened: (§1)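 Tumor cell proliferation assay. Murine leukemia L1210 and murine mammary carcinoma FM3A cells were grown in culture with the compound. The value is the concentration inhibiting cell proliferation by 50%.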

Human alphaherpesvirus 2 [2] = test: In vitro minimum inhibitory concentration to inhibit HSV-2 (196)-induced cytopathogenicity in PRK cells by 50%
Procedure, shortened: (§2)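 Antiviral read-out was virus-induced cytopathogenicity in primary rabbit kidney (PRK) cell cultures. The value is the compound concentration needed to reduce cytopathogenicity by 50%.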

Human alphaherpesvirus 2 [3] = test: In vitro minimum inhibitory concentration to inhibit HSV-2 (G)-induced cytopathogenicity in PRK cells by 50%; procedure, shortened: as §2
Human alphaherpesvirus 2 [4] = test: In vitro minimum inhibitory concentration to inhibit HSV-2 (Lyons)-induced cytopathogenicity in PRK cells by 50%; procedure, shortened: as §2
Human alphaherpesvirus 1 [5] = test: In vitro minimum inhibitory concentration to inhibit HSV-1 (KOS)-induced cytopathogenicity in primary rabbit kidney cells by 50%; procedure, shortened: as §2
Human alphaherpesvirus 1 [6] = test: In vitro minimum inhibitory concentration to inhibit HSV-1 (McIntyre)-induced cytopathogenicity in PRK cells by 50%; procedure, shortened: as §2
Human alphaherpesvirus 1 [7] = test: In vitro minimum inhibitory concentration to inhibit thymidine deficient HSV-1 (B2006)-induced cytopathogenicity in PRK cells by 50%; procedure, shortened: as §2
Human alphaherpesvirus 1 [8] = test: In vitro minimum inhibitory concentration to inhibit thymidine deficient HSV-1 (VMV 1837)- induced cytopathogenicity in PRK cells by 50%; procedure, shortened: as §2
L1210 = test: Antitumor activity against murine leukemia L1210 cells; details: Mus musculus; read-out: MIC; procedure, shortened: as §1
[9] = In vitro minimum inhibitory concentration to inhibit […] (incorporation of [methyl-3H]dThd) in PRK cells by 50%
Suid alphaherpesvirus 1 = test: In vitro minimum inhibitory concentration to inhibit SHV-1-induced cytopathogenicity in PRK cells by 50%; procedure, shortened: as §2
Human alphaherpesvirus 3 [10] = test: In vitro minimum inhibitory concentration to inhibit VZV (Oka)-induced cytopathogenicity in HEL cells by 50%
Human alphaherpesvirus 3 [11] = test: In vitro minimum inhibitory concentration to inhibit VZV (YS)-induced cytopathogenicity in HEL cells by 50%
Human alphaherpesvirus 3 [12] = test: In vitro minimum inhibitory concentration to inhibit thymidine deficient VZV (YSR)-induced cytopathogenicity in HEL cells by 50%
Equid alphaherpesvirus 1 = test: In vitro minimum inhibitory concentration to inhibit EHV-1-induced cytopathogenicity in PRK cells by 50%; procedure, shortened: as §2
[13] = tested on: Bovine alphaherpesvirus 1; test: In vitro minimum inhibitory concentration to inhibit BHV-1-induced cytopathogenicity in PRK cells by 50%; procedure, shortened: as §2
Cytomegalovirus [14] = test: In vitro minimum inhibitory concentration to inhibit CMV (AD-169)-induced cytopathogenicity in HEL cells by 50%; details: Human betaherpesvirus 5
Human alphaherpesvirus 1 [15] = test: In vitro minimum inhibitory concentration to inhibit HSV-1 (F)-induced cytopathogenicity in primary rabbit kidney cells by 50%; procedure, shortened: as §2

Structure (SMILES)	MIC (Cytomegalovirus [1]) [µg/mL]	IC50 (FM3A) [µg/mL]	MIC (Human alphaherpesvirus 2 [2]) [µg/mL]	MIC (Human alphaherpesvirus 2 [3]) [µg/mL]	MIC (Human alphaherpesvirus 2 [4]) [µg/mL]	MIC (Human alphaherpesvirus 1 [5]) [µg/mL]	MIC (Human alphaherpesvirus 1 [6]) [µg/mL]	MIC (Human alphaherpesvirus 1 [7]) [µg/mL]	MIC (Human alphaherpesvirus 1 [8]) [µg/mL]	IC50 (L1210) [µg/mL]	MIC ([9]; Oryctolagus cuniculus) [µg/mL]	MIC (Suid alphaherpesvirus 1) [µg/mL]	MIC (Human alphaherpesvirus 3 [10]) [µg/mL]	MIC (Human alphaherpesvirus 3 [11]) [µg/mL]	MIC (Human alphaherpesvirus 3 [12]) [µg/mL]	MIC (Equid alphaherpesvirus 1) [µg/mL]	MIC [13] [µg/mL]	MIC (Cytomegalovirus [14]) [µg/mL]	MIC (Human alphaherpesvirus 1 [15]) [µg/mL]	MIC [9] [µg/mL]
Cc1cn2c(=O)c3ncn(COCCO)c3nc2n1C	> 100	> 100	> 400	> 400	> 400	> 400	> 400	> 400	> 400	> 100	> 4000	> 400	> 100	> 100	> 100	> 400	> 400	> 100	> 400	–
CNc1nc(O)c2ncn(COCCO)c2n1	> 100	> 100	> 400	300 (≈ 1250 µM)	> 400	> 400	> 400	> 400	> 400	> 100	> 400	> 400	> 100	> 100	> 100	> 400	> 400	> 100	> 400	–
Cn1c[n+](COCCO)c2nc(N)nc([O-])c21.O=S(=O)(O)O	> 100	> 100	100	40	100	70	70	> 400	> 400	> 100	> 400	> 400	> 100	> 100	> 100	> 400	> 400	> 100	70	–
Nc1nc2c(ncn2COCCO)c(=O)[nH]1 [ACYCLOVIR]	20 (≈ 88.8 µM)	–	0.07 (≈ 0.311 µM)	0.07 (≈ 0.311 µM)	0.2 (≈ 0.888 µM)	0.2 (≈ 0.888 µM)	0.2 (≈ 0.888 µM)	20 (≈ 88.8 µM)	20 (≈ 88.8 µM)	–	–	7 (≈ 31.1 µM)	–	–	–	0.2 (≈ 0.888 µM)	7 (≈ 31.1 µM)	–	0.1 (≈ 0.444 µM)	8 (≈ 35.5 µM)
